# Shown are actives, neighbours in structure and some others; about 1.4% of the full set was active somewhere.
# Casp6 inh: human caspase-6 inhibitors, primary screen, biochemical, VEID-R110 fluorescence, single point, set 2; purified caspase-6, Z-VEID-R110 cleavage fluorescence; inhibition, % at 12.5 µM; 350,000 tested, 0.53% active; AID 686996, 2013;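 active = mean inhibition across replicates at least about 35%, with every replicate also reaching that limit, limit read from the data; inconclusive = only one of the two criteria met; inactive = neither criterion met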;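 also: 0% = median of neutral control wells and 100% = no fluorescence left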
# Target sequence (P55212 24-179 limits assumed): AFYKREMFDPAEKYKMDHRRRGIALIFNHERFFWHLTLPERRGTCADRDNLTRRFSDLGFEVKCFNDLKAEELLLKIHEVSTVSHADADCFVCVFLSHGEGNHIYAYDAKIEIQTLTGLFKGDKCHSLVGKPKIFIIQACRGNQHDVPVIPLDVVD
# Target sequence (P55212 194-293 limits assumed): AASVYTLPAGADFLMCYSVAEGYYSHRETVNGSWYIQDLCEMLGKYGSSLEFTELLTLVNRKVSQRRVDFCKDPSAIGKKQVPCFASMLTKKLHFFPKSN
# T cell modulator: modulators of CD8 T cell-vesicle binding, primary screen, mouse 2C CD8+ T cells, flow cytometry; response (vesicle binding), % at 7 µM; AID 2052, 2009; 330,000 tested, 0.068% active; 2C CD8+ T cell-vesicle binding; hits give low values;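 active = response, share of CD8 T cells binding vesicles, and their 90th percentile fluorescence all below set limits, cut at about 80% in these data, passing the limit was not always enough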;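 also: values below 100% mean blocked vesicle binding to the CD8+ T cells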
#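 Also added: QL9-peptide-loaded Drosophila micro-vesicles bearing Ld, ICAM-1 and B7-1; Test system: purified 2C TCR transgenic mouse naive CD8+ T cells; Measured by: cytometric PE anti-B7-1 and Alexa647 anti-CD8 signals after 1% paraformaldehyde fixation; Timing: binding step 1.5 h, 37 °C, antibody labelling 20 min, ice.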
# Myeloid diff MLP: induction of myeloid progenitor differentiation, primary screen, cell-based, flow cytometry, MLPCN library; 360,000 tested, 1% active; ER-HoxA9 myeloid progenitors, lysozyme-GFP differentiation; calls only at 10 µM;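 active = normalized GFP-positive differentiation at or above the plate's own cutoff, the solvent-only control mean plus 3 SD; inconclusive = no clear call, values can overlap the other calls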;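 also: cells exposed to compound for four days before flow analysis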
# Vif imaging: HIV Vif self-association inhibitors, primary screen, imaging, HEK293T, single point | inhibition, % at 7.49 µM | AID 602346, 2012 | HEK293T cells, Vif self-association by quenched fluorescence, 24 h | 340,000 tested, 0.35% active; in the data active = inhibition above about 50%, passing the limit was not always enough; inconclusive = no clear call, values can overlap the other calls; inactive = below about 31%
# * marks the source's active call; other numbers are inactive results; i = inactive; ? = inconclusive; nt = no result shown; + = active, no number.
SMILES,Casp6 inh,T cell modulator,Myeloid diff MLP,Vif imaging
O=C(NCc1ccc(Cl)cc1)N1CCOCC1,-1,144,i,50*
CNC(=O)/C(C#N)=C/c1c(N(Cc2ccccc2)Cc2ccccc2)nc2c(C)cccn2c1=O,nt,205,i,-14
O=C(c1cccc(S(=O)(=O)N2CCCCCC2)c1)N1CCN(c2ccccc2F)CC1,48*,i,?,-7
COc1cccc(C(=O)Nc2cc(C(=O)NCCc3ccccc3)ccc2Cl)c1,3,266,i,-2
CCOC(=O)c1sc(N2C(=O)C(O)=C(C(=O)c3ccco3)C2c2ccco2)nc1C (centres undefined),39*,489,nt,10
C[C@@H]1CN([C@@H](C)CO)C(=O)c2cc(/C=C/c3ccccc3)cnc2O[C@@H]1CN(C)Cc1ccc2c(c1)OCO2,1,nt,nt,nt
CCC1CCCCN1Cc1ccc(OC)c(OC)c1 (centres undefined),2,276,i,-6
COc1cccc(CN(C)C[C@@H]2OCc3ccccc3-c3c(n(C)c4ccccc34)C(=O)N([C@@H](C)CO)C[C@H]2C)c1,-1,nt,+,nt
CC(C)CCC(CCNCc1ccccn1)c1ccc2c(c1)OCO2 (centres undefined),-1,196,+,-9
CN1C(=O)/C(=C\c2cc(N=Nc3ccccc3)ccc2O)SC1=S,nt,345,nt,-2
C[C@@H]1CCCCO[C@H](CN(C)Cc2ccc3c(c2)OCO3)[C@H](C)CN([C@H](C)CO)C(=O)c2cc(NC(=O)Nc3ccc(F)cc3)ccc2O1,-2,nt,nt,nt
O=C(CCCN1C(=O)/C(=C/c2ccco2)SC1=S)Nc1ccccc1C(=O)O,62*,389,i,-4
CN(C)C(=O)c1cccc(-c2ccc3c(c2)[C@H]2[C@H](CCN2C(=O)c2ccncc2)[C@@H](CO)N3C)c1,-1,nt,nt,nt
COc1ccc(/C=C2\SC(=S)NC2=O)cc1OS(=O)(=O)c1ccc(NC(C)=O)cc1,40*,nt,i,17
Nc1cc[n+](CC(=O)c2ccc3c(c2)OCCO3)cc1,-4,381,+,82*
CCCN1C(=O)/C(=C\C=C2\N(CC)c3ccccc3C2(C)C)SC1=S,-5,nt,+,167*
C[C@@H]1CCCCO[C@H](CN(C)C(=O)C2CCCCC2)[C@H](C)CN([C@H](C)CO)C(=O)c2cc(NC(=O)NC3CCCCC3)ccc2O1,0,nt,nt,nt
Cc1ccc2[nH]c3c(c2c1)CN(C(=O)CN1CC(C)OC(C)C1)CC3 (centres undefined),nt,249,+,2
CCOC(=O)c1c(C)[nH]c(C(=O)COC(=O)c2[nH]c(C)c(C(C)=O)c2C)c1C,nt,464,+,-6
Cc1ccc(S(=O)(=O)Nc2ccc3c(c2)C(=O)N([C@@H](C)CO)C[C@H](C)[C@H](CN(C)C(=O)CCC(F)(F)F)OCCCC[C@@H](C)O3)cc1,1,nt,nt,nt
O=c1[nH]c(=O)n([C@H]2C[C@H](O)[C@@H](CO)O2)cc1C(F)(F)F,1,341,+,-2
COc1cccc(S(=O)(=O)N[C@H]2C=C[C@@H](CC(=O)NC3Cc4ccccc4C3)O[C@H]2CO)c1,-4,nt,nt,nt
CN(C)CC(=O)N1[C@H](CO)[C@H](c2ccccc2)C12CN(C(=O)c1cccc(F)c1)C2,-4,nt,nt,nt
C[C@@H]1CN([C@H](C)CO)S(=O)(=O)c2ccc(C#CC3CC3)cc2O[C@H]1CN(C)C(=O)c1ccccn1,-1,nt,nt,nt
CCCCN(C(=O)c1cccc(-n2cccc2)c1)c1c(N)n(CCCC)c(=O)[nH]c1=O,43*,338,i,3
SMILES,Casp6 inh,T cell modulator,Myeloid diff MLP,Vif imaging
CC(N)C(=O)NC(C(=O)NC(C)C(=O)Nc1cccc2ccccc12)C(C)C (centres undefined),45*,nt,i,nt
N#C/C(=C\c1ccccn1)c1ccccn1,1,245,+,-11
Oc1ccc(NCc2cccc(OCc3ccccc3)c2)cc1,5,611,i,25
O=C(O)c1cc(N2N=C(C(F)(F)F)/C(=C/C=C/c3ccco3)C2=O)ccc1Cl,95*,nt,i,-1
CN(C)Cc1cn(CC[C@@H]2CC[C@@H](NC(=O)Nc3ccc4c(c3)OCO4)[C@@H](CO)O2)nn1,-1,nt,nt,nt
O=C(C[C@H]1C=C[C@@H](NC(=O)Cc2ccccn2)[C@@H](CO)O1)NCCCN1CCOCC1,-2,nt,nt,nt
O=C(NCCN1CCOCC1)c1cc(S(=O)(=O)NCCCN2CCCC2=O)ccc1Cl,nt,629,i,-3
COc1ccc([C@H]2/C=C\CN(S(=O)(=O)/C=C/c3ccccc3)[C@@H](C)C(=O)N2Cc2ccc(F)cc2)cc1,1,518,+,-4
COc1ccc(-c2c(NC(=O)c3ccco3)oc3c(C)cccc3c2=O)cc1OC,6,302,i,-12
C[C@H](CO)N1C[C@H](C)[C@@H](CN(C)C(=O)Nc2ccc3c(c2)OCO3)Oc2ccc(NC(=O)c3ccncc3)cc2CC1=O,0,nt,nt,nt
O=C(CSc1nc2ccccc2n1-c1ccccc1)Nc1ncc(Cl)cc1Cl,2,272,i,-15
C[C@@H]1CN([C@@H](C)CO)C(=O)c2cc(C#C[C@@H](C)O)cnc2O[C@H]1CN(C)C(=O)CN1CCOCC1,1,nt,nt,nt
COCC#Cc1ccc(CC[C@H]2O[C@H]3CC[C@@H](CO)O[C@H]3C[C@@H]2n2cc(C3CC3)nn2)cc1,0,nt,nt,nt
O=C(Nc1ccccc1F)N[C@@H]1CC[C@H](CCNC(=O)C2CCCC2)O[C@H]1CO,0,nt,nt,nt
COc1ccc(S(=O)(=O)Nc2cc3c(C(C)=O)c(C)oc3c3ccccc23)cc1,nt,399,nt,102*
Cc1nnc(SCC(=O)N(C)C2CCCCC2)n1C,55*,402,i,11
Cc1ccc(C(=O)O)cc1-c1ccc(C=C2C(=O)c3ccccc3C2=O)o1,37*,91,i,1
CCCn1c(=N)c(C(=O)NCc2ccc3c(c2)OCO3)cc2c(=O)n3cccc(C)c3nc21,15,674,i,93*
CN(C)CC#Cc1ccc([C@H]2[C@H]3CN(C(=O)C4CC4)CCCCN3[C@H]2CO)cc1,1,nt,nt,nt
Oc1ccc(Br)cc1CNc1cccc2cccnc12,3,376,i,1
O=C(O)CCN1CC2([N+](=O)[O-])C=CC(=O)C([N+](=O)[O-])(C1)C2CC(=O)c1ccccc1 (centres undefined),43*,276,i,-2
Cc1ccc(-c2cc(-c3ccc(F)cc3)c(C#N)c(N)n2)o1,5,332,+,-5
CCn1c(N)nc2c1c(=O)n(C)c(=O)n2C,0,534,i,7
C/C=C/c1ccc([C@@H]2[C@@H](CO)N(C(C)=O)[C@@H]2CNC(=O)CC2CC2)cc1,1,nt,nt,nt
O=C(NC1CCS(=O)(=O)C1)c1cccnc1 (centres undefined),nt,27*,nt,nt
O=C(c1cnccn1)N1CC(=O)N2[C@H](CO)[C@H](c3ccc(C#CC4CCCCC4)cc3)[C@@H]2C1,-1,nt,nt,nt
COC(=O)c1ccccc1CSc1nsc(/C=C/N(C)C)c1C#N,37*,316,i,-2
c1ccc(-c2nnsc2-c2ncc[nH]2)cc1,7,315,i,6
CC(C)c1cn(CC[C@@H]2CC[C@H](NS(=O)(=O)Cc3ccccc3)[C@@H](CO)O2)nn1,-1,nt,nt,nt
CC(=O)Nc1cccc(N/C=C(\C=O)c2nc3ccccc3o2)c1,nt,124,+,-6

# Screens as filed in PubChem BioAssay.
